Laboratory results: ChEMBL document CHEMBL4340523, “Selective Inhibitors of Helicobacter pylori Methylthioadenosine Nucleosidase and Human Methylthioadenosine Phosphorylase” (J Med Chem, 2019)
Calls of active or inactive are those of the source. The rule behind the calls is not given here.

Key:
[1] = molecular target: T1, S-methyl-5'-thioadenosine phosphorylase (Homo sapiens, UniProt Q13126); experiment: Binding affinity to recombinant human N-terminal TEV cleavage site-fused-His6-tagged MTAP expressed in Escherichia coli BL21-CodonPlus(DE3)-RIPL competent cells assessed as reduction in MTA hydrolysis measured after 40 mins in presence of xanthine oxidase
T1 sequence (Q13126 whole entry): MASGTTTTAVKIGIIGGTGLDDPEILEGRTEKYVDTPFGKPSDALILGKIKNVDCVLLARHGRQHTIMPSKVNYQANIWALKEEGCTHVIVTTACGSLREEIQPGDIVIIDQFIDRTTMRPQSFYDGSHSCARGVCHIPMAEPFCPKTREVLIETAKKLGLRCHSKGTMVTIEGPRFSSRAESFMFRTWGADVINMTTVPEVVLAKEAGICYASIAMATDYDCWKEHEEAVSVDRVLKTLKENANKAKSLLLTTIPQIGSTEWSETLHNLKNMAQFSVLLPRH
How it was run: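 MTAP (His6-tagged, TEV site, 14 extra N-terminal residues) was Ni-NTA purified and charcoal-dialysed to remove adenine. Each 1 mL cuvette held 100 mM K2PO4, 1 mM DTT, 800 μM MTA, 3 nM MTAP, 1 unit xanthine oxidase and varying inhibitor. Xanthine oxidase coupling gave 2,8-dihydroxyadenine, read at 305 nm (ε 15.5 mM⁻¹ cm⁻¹). Rates were taken at 40 min after slow-onset equilibrium. Ki* came from a Morrison quadratic fit.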

[2] = Binding affinity to recombinant Helicobacter pylori MTAN expressed in Escherichia coli BL21(DE3) assessed as reduction in MTA hydrolysis measured after 40 mins in presence of xanthine oxidase
How it was run: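 His-tagged HpMTAN was purified by Ni-NTA and freed of bound adenine by charcoal dialysis. Adenine was oxidized to 2,8-dihydroxyadenine and followed at 305 nm. Rates were read at 40 min, after slow-onset equilibrium, and fitted to the Morrison quadratic equation for Ki*.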

[3] = Selectivity ratio of Kd for recombinant human N-terminal TEV cleavage site-fused-His6-tagged MTAP expressed in Escherichia coli BL21-CodonPlus(DE3)-RIPL competent cells to Kd for recombinant Helicobacter pylori MTAN expressed in Escherichia coli BL21(DE3)
How it was run: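 Ratio of the human MTAP dissociation constant to the HpMTAN dissociation constant. Each constant came from xanthine oxidase-coupled 305 nm rates taken at 40 min after slow-onset equilibrium and fitted to the Morrison equation. The MTAP assay used 800 μM MTA and 3 nM enzyme in 100 mM K2PO4; the HpMTAN assay used 1 mM MTA and 0.6 nM enzyme in 100 mM HEPES pH 7.2 with 100 mM NaCl.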

[4] = molecular target: T2, S-methyl-5'-thioadenosine phosphorylase (Homo sapiens) (UniProt Q13126); experiment: Binding affinity to recombinant human N-terminal TEV cleavage site-fused-His6-tagged MTAP expressed in Escherichia coli BL21-CodonPlus(DE3)-RIPL competent cells assessed as reduction in MTA hydrolysis at 5 uM measured after 40 mins in presence of xanthine oxidase
T2 sequence (whole entry): T1 sequence (Q13126 whole entry)

Helicobacter pylori = experiment: Binding affinity to recombinant Helicobacter pylori MTAN expressed in Escherichia coli BL21(DE3) assessed as reduction in MTA hydrolysis at 5 uM measured after 40 mins in presence of xanthine oxidase

SMILES | Kd [1] [nM] | Kd [2] [nM] | Selectivity ratio [3] | Activity [4] | Activity (Helicobacter pylori)
C=CCn1cc(CCCSC[C@H]2CN(Cc3c[nH]c4c(N)ncnc34)C[C@@H]2O)nn1 | 2.4 | 0.026 | 92.3 |  | 
Cn1cc(CCCSC[C@H]2CN(Cc3c[nH]c4c(N)ncnc34)C[C@@H]2O)nn1 | 3 | 0.025 | 120 |  | 
CSC[C@H]1CN(Cc2[nH]nc3c(N)ncnc23)C[C@@H]1O | 19 | 0.235 | 80.9 |  | 
Cn1cc(CSC[C@H]2CN(Cc3c[nH]c4c(N)ncnc34)C[C@@H]2O)nn1 | 66 | 0.274 | 241 |  | 
CCCCn1cc(CSC[C@H]2CN(Cc3c[nH]c4c(N)ncnc34)C[C@@H]2O)nn1 | 37 | 0.373 | 99.2 |  | 
Nc1ncnc2c(CN3C[C@H](CSc4ncccn4)[C@@H](O)C3)c[nH]c12 | 13 | 0.058 | 224 |  | 
C#CCSC[C@H]1CN(Cc2c[nH]c3c(N)ncnc23)C[C@@H]1O | 0.63 | 0.055 | 11.5 |  | 
CSC[C@H]1CN(Cc2c[nH]c3c(=O)[nH]ccc23)C[C@@H]1O |  |  |  | inactive | inactive
Nc1ncnc2c(CN3C[C@H](CSCCCc4cn(Cc5ccccc5)nn4)[C@@H](O)C3)c[nH]c12 | 1.4 | 0.036 | 38.9 |  | 
C=CCn1cc(CSC[C@H]2CN(Cc3c[nH]c4c(N)ncnc34)C[C@@H]2O)nn1 | 70 | 0.288 | 243 |  | 
Nc1ncnc2c(CN3C[C@H](CSCc4cn(Cc5ccccc5)nn4)[C@@H](O)C3)c[nH]c12 | 13 | 0.073 | 178 |  | 
CSC[C@H]1CN(Cc2c[nH]c3c(N)nccc23)C[C@@H]1O | 31.9 | 10.3 | 3.1 |  | 
O=c1[nH]ccc2c(CN3C[C@H](CO)[C@@H](O)C3)c[nH]c12 |  |  |  | inactive | inactive
C#CCCCSC[C@H]1CN(Cc2c[nH]c3c(N)ncnc23)C[C@@H]1O | 0.94 | 0.026 | 36.2 |  | 
CCCCn1cc(CCCSC[C@H]2CN(Cc3c[nH]c4c(N)ncnc34)C[C@@H]2O)nn1 | 1.3 | 0.028 | 46.4 |  | 
